# Test results: PubChem BioAssay AID602315 (Southern Research Specialized Biocontainment Screening …, 2012)
# Records with an inconclusive call do not appear. Calls of active or inactive are those of the source.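 Rule for the calls: active = inhibition of 30% or more at any tested concentration; inactive = the rest, inconclusive results apart.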
# Biological target: M1-family alanyl aminopeptidase (Plasmodium falciparum 3D7)
# Experiment: PfM1AAP aminopeptidase inhibitors, dose response, counter-screen for PfM17LAP inhibitor project, biochemical, QFRET, set 3 (AID 602315)
# Conditions: recombinant PfM1AAP, H-Leu-NHMec fluorogenic cleavage
# How it was run: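 system = recombinant PfM1AAP enzyme | input = PfM1AAP enzyme at 5 µg/mL final | medium = 50 mM Tris-HCl buffer pH 7.5, 2 mM CoCl2, 2% DMSO | compound = 10 doses, 100–0.2 µM, 1:2 steps | schedule = 90 min reaction, room temperature | signal = fluorescence, ex 370/em 460 nm | benchmarks = enzyme-free wells as background reference | repeats = triplicate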
row,IC50 [µM],Compound
1,16.7,CCCOc1ccc(CC(=O)NO)cc1
2,28.2,CCCCOc1ccc(C(C)C(=O)NO)cc1 (stereo not drawn)
3,20.2,CCC(C)Oc1ccc(CC(=O)NO)cc1 (stereo not drawn)
4,26,CCCCOc1cccc(CC(=O)NO)c1

# Same assay, conditions: recombinant PfM1AAP, H-Leu-NHMec fluorogenic cleavage; at 100 µM (top of the series)
row,inhibition,Compound
1,inactive,CCCCOc1ccc(C(C)C(=O)OC)cc1 (stereo not drawn)
2,inactive,CN(C)CCOc1ccc(CC(=O)O)cc1
3,inactive,CCCCOc1ccc(C(C)(C)C(=O)O)cc1
4,inactive,CCCCOc1ccc(CN(O)C(=O)c2ccccc2)cc1
5,inactive,O=C(NO)c1ccc2ccccc2c1
6,inactive,CCCCOc1cccc(CC(=O)OC)c1
7,inactive,CCCCOc1ccc(C(C)C(=O)O)cc1 (stereo not drawn)
8,inactive,CCCCOc1ccc(C(C)(C)C(=O)NO)cc1
9,inactive,CCCCOc1ccc(CN(O)C(C)=O)cc1
